Measurements: ChEMBL document CHEMBL2384941, “A small molecule inhibitor of fungal histone acetyltransferase Rtt109” (Bioorg Med Chem Lett, 2013)
Blank lines part the entries; values can stand above or below the compound they belong to. Calls of active or inactive are those of the source. The calls are words filed in the database; no cut-off is given here.

How the values were obtained:
[1] = tested on: Rtt109 (Saccharomyces cerevisiae); experiment: Inhibition of Vps75-stimulated recombinant Saccharomyces cerevisiae 6xHis-tagged histone acetyltransferase Rtt109 using H3n21 peptide and acetyl-coenzyme A as substrate assessed as release of CoA at 0.3 to 10 uM preincubated for 5 mins with H3n21 followed by acetyl-coenzyme A addition measured …
[2] = tested on: Rtt109 (Saccharomyces cerevisiae); experiment: Inhibition of Vps75-stimulated recombinant Saccharomyces cerevisiae 6xHis-tagged histone acetyltransferase Rtt109 using H3n21 peptide and acetyl-coenzyme A as substrate assessed as release of CoA at 0.1 to 1 uM preincubated for 5 mins with H3n21 followed by acetyl-coenzyme A addition measured after …
[3] = target: Histone acetyltransferase p300 (Homo sapiens) (UniProt Q09472); experiment: Inhibition of N-terminal 6xHis-Flag epitope-tagged histone acetyltransferase p300 catalytic domain (1195 to 1810) (unknown origin) expressed in Escherichia coli BL21 using acetyl-coenzyme A as substrate assessed as release of coenzyme A incubated for 5 mins prior to acetyl-coenzyme A addition measured every 2 mins for 10 mins by ThioGlo1 assay
Histone acetyltransferase p300 (Homo sapiens), sequence (Q09472 whole entry, the tested form may be a part): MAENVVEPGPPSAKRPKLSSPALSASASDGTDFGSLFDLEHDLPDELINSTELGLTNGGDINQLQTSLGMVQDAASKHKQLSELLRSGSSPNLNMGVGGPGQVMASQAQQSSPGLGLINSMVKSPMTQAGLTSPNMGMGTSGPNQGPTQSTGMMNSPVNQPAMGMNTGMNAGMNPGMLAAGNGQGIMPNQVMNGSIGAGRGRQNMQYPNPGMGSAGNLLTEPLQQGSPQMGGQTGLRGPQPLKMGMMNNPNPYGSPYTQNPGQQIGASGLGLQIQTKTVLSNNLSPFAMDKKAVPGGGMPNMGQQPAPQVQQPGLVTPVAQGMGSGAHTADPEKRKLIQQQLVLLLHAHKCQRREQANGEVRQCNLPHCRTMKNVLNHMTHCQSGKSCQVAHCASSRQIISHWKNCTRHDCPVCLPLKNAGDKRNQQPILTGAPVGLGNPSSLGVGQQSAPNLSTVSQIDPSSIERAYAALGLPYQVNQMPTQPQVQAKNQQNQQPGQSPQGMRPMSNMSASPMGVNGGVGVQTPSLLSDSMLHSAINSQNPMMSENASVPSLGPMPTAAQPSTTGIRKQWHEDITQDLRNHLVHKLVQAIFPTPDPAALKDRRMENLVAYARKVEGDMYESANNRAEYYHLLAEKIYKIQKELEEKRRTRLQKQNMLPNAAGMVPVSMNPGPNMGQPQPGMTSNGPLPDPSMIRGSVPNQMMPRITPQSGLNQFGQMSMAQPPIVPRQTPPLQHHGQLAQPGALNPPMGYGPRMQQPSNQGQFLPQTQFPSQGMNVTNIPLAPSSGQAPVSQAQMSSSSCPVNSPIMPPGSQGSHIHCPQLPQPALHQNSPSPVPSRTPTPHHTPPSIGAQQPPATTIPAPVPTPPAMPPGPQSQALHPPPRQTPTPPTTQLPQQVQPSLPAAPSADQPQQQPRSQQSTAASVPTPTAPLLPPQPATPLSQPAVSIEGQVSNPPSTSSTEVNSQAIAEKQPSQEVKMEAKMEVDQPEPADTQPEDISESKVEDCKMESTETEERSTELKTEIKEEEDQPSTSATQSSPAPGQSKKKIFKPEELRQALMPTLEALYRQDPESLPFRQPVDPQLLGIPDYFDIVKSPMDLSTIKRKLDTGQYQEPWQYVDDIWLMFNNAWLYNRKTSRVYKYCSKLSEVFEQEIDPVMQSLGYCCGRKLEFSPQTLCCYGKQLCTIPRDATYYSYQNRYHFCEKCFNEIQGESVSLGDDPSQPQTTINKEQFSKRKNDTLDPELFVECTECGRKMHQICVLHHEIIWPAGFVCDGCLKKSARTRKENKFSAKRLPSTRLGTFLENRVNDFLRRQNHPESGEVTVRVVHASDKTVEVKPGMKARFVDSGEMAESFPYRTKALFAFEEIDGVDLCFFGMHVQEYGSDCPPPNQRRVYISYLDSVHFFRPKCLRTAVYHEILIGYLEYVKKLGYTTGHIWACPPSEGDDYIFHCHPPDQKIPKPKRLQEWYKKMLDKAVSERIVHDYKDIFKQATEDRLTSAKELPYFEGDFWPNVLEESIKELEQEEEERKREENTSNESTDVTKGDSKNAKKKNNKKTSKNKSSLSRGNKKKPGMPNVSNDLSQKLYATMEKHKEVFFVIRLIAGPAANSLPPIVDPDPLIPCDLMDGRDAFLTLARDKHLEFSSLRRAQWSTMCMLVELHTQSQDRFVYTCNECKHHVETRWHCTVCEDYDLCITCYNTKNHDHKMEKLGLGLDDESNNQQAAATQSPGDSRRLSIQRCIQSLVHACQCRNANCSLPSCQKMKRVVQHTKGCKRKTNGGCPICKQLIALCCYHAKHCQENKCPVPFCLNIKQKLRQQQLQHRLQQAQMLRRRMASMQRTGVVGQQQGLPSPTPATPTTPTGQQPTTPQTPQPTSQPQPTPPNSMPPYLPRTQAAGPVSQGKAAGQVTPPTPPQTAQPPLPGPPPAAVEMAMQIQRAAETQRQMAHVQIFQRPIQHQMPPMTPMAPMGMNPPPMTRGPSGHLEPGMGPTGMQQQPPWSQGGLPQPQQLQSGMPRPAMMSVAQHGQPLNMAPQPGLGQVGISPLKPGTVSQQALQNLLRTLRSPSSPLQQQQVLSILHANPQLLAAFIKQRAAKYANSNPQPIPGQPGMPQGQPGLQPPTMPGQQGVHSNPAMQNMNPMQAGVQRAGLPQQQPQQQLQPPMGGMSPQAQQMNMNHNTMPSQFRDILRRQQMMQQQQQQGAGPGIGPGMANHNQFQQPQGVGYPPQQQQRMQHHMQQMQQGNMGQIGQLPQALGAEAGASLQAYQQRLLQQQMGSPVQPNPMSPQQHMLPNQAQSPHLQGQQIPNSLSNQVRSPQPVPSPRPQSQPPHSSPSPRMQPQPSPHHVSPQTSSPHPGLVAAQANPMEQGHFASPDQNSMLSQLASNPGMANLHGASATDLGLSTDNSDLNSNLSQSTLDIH
Method in brief: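 p300 (15 µg/ml) or Gcn5 (3.1 µg/ml, 61 nM) with 15 µM H3n21 peptide. Pre-incubated 5 min at 30°C with compound (up to 100 µM) or DMSO. Started with 30 µM acetyl-CoA. Released CoA quantified every 2 min over the first 10 min. Rates from linear regression of product versus time.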

[4] = target: T1, Lysine-specific demethylase 4A (Homo sapiens, UniProt O75164); experiment: Inhibition of JMJD2A tudor domain (unknown origin) using histone H4 peptide trimethylated on lysine 20 as substrate
T1 sequence (O75164 whole entry): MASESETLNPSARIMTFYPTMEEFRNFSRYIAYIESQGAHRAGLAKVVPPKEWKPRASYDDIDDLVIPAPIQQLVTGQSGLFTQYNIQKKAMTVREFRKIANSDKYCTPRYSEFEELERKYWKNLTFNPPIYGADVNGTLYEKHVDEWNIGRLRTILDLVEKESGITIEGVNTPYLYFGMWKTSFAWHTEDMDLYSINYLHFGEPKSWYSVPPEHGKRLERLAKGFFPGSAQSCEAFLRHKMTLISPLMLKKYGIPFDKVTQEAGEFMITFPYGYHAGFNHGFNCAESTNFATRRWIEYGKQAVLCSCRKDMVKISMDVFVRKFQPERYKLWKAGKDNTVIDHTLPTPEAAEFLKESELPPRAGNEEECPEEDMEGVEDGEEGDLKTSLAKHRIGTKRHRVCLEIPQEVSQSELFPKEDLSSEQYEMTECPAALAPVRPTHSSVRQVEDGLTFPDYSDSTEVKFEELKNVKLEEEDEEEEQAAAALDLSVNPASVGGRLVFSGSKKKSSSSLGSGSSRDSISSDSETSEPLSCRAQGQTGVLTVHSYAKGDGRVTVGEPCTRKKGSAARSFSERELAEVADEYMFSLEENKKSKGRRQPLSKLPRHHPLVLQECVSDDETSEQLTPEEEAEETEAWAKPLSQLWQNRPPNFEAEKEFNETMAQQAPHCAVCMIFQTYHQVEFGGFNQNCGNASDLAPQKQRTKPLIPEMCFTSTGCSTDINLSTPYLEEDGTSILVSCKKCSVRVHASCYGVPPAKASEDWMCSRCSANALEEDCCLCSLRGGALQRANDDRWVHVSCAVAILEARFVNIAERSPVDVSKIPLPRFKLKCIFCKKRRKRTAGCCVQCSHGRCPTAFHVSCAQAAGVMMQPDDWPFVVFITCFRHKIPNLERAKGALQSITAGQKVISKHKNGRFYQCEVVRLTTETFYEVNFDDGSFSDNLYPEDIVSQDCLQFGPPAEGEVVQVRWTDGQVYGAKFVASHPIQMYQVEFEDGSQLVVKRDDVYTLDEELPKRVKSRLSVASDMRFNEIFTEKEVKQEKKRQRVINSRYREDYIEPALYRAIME

[5] = target: T2, Histone acetyltransferase SAS2 (Saccharomyces cerevisiae (strain ATCC 204508 / S288c) (Baker's yeast)) (UniProt P40963); experiment: Inhibition of Vps75-stimulated recombinant Saccharomyces cerevisiae 6xHis-tagged histone acetyltransferase Rtt109 using H3n21 peptide and acetyl-coenzyme A as substrate assessed as release of coenzyme A at 56 1.3 nM incubated for 5 mins prior to acetyl-coenzyme A addition measured every 2 mins for 10 mins by ThioGlo1 assay relative to control
T2 sequence (whole entry): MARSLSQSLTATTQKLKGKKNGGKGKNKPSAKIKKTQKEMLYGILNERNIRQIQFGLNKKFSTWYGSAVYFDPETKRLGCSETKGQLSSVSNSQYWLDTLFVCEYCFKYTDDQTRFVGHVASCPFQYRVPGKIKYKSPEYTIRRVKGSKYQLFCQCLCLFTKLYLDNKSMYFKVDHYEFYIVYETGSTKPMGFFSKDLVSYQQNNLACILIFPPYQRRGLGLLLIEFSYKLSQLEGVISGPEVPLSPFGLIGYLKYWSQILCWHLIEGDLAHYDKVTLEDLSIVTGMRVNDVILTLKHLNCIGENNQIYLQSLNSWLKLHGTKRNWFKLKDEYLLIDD

[6] = tested on: Candida albicans; experiment: Inhibition of histone acetyltransferase Rtt109 in Candida albicans assessed as camptothecin-induced DNA damage
[7] = target: Histone acetyltransferase RTT109 (Saccharomyces cerevisiae) (UniProt Q07794); experiment: Inhibition of Vps75-stimulated recombinant Saccharomyces cerevisiae 6xHis-tagged histone acetyltransferase Rtt109 using H3n21 peptide as substrate assessed as release of coenzyme A at […] by ThioGlo1 assay relative to control; design: scale not given: the % may be the effect or the level left
Histone acetyltransferase RTT109 (Saccharomyces cerevisiae), sequence (Q07794 whole entry, looked up): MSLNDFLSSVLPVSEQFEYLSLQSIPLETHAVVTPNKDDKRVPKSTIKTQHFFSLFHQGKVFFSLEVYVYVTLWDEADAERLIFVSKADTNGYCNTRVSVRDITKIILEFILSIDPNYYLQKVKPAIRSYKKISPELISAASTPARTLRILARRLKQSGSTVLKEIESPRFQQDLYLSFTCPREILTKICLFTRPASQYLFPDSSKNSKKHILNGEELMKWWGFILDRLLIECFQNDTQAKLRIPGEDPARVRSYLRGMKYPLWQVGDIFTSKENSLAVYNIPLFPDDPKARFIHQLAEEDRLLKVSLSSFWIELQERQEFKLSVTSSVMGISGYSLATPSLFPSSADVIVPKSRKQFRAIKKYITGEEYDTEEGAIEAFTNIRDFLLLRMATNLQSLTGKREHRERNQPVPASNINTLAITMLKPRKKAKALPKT

[8] = tested on: Candida albicans; experiment: Inhibition of histone acetyltransferase Rtt109 in Candida albicans assessed as inhibition of H3K56 acetylation
[9] = target: Histone acetyltransferase p300 (Homo sapiens) (UniProt Q09472); experiment: Inhibition of N-terminal 6xHis-Flag epitope-tagged histone acetyltransferase p300 catalytic domain (1195 to 1810) (unknown origin) expressed in Escherichia coli BL21 using (H3-H4)2 peptide and acetyl-coenzyme A as substrate assessed as inhibition of lysine acetylation incubated for 5 mins prior to acetyl-coenzyme A addition measured after 30 mins by ELISA
Method in brief: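 p300 (15 µg/ml) with […] (H3-H4)2 tetramers. Pre-incubated 5 min with compound or DMSO, then started with 15 µM acetyl-CoA. Run 30 min at 30°C. Lysine acetylation detected by ELISA with a polyclonal anti-acetyllysine antibody.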

[10] = target: Histone acetyltransferase RTT109 (Saccharomyces cerevisiae) (UniProt Q07794); experiment: Irreversible inhibition of Vps75-stimulated recombinant Saccharomyces cerevisiae 6xHis-tagged histone acetyltransferase Rtt109 using H3n21 peptide as substrate assessed as release of coenzyme A at […] after 4 hrs by 10 fold dilution assay relative to control; design: scale not given: the % may be the effect or the level left

Compound: CCC1(c2ccccc2)NC(=O)N(CC(=O)N(C)Cc2c(F)cccc2Cl)C1=O (stereo unspecified)
- inhibition [2]: Active

Compound: CCCC1(c2ccccc2)NC(=O)N(Cc2ccc(F)cc2Cl)C1=O (stereo unspecified)
- inhibition [1]: inactive

Compound: CC(C)c1ccc(C2(C)NC(=O)N(CC(=O)N(C)Cc3c(F)cccc3Cl)C2=O)cc1 (stereo unspecified)
- inhibition [1]: inactive

Compound: CCC1(c2ccc(F)cc2)NC(=O)N(CC(=O)NCc2ccc(Cl)cc2Cl)C1=O (stereo unspecified)
- inhibition [1]: inactive

Continued, in another order:

- inhibition [1]: inactive
Compound: CCCCC1(c2ccccc2)NC(=O)N(CC(=O)NCc2ccc(Cl)cc2Cl)C1=O (stereo unspecified)

- inhibition [1]: inactive
Compound: CN(Cc1c(F)cccc1Cl)C(=O)CN1C(=O)NC2(CCCCc3ccccc32)C1=O (stereo unspecified)

- inhibition [1]: inactive
Compound: CC(C)CC1(c2ccccc2)NC(=O)N(CC(=O)NCc2ccc(Cl)cc2Cl)C1=O (stereo unspecified)

- inhibition [1]: inactive
Compound: CCCC1(c2ccccc2)NC(=O)N(Cc2c(F)cccc2Cl)C1=O (stereo unspecified)

- inhibition [3]: inactive
- IC50 [4]: 25 µM
- inhibition [5]: 50%
- Activity [7]: 47%
- inhibition [8]: inactive
- inhibition [9]: inactive
- Activity [10]: 33%
Compound: CCC[C@]1(c2ccccc2)NC(=O)N(CC(=O)N(C)Cc2c(F)cccc2Cl)C1=O
- inhibition [6]: inactive
